{"source": "ChEMBL document CHEMBL4765452", "about": "“Discovery of (E)-N-(4-methyl-5-(3-(2-(pyridin-2-yl)vinyl)-1H-indazol-6-yl)thiazol-2-yl)-2-(4-methylpiperazin-1-yl)acetamide (IHMT-TRK-284) as a novel orally available type II TRK kinase inhibitor capable of overcoming multiple resistant mutants” (Eur J Med Chem, 2020)", "key": {"[1]": {"experiment": "Apparent clearance in mouse at 1 mg/kg, iv", "type": "ADME, organism-based", "conditions": "in vivo"}, "[2]": {"target": "T1, Mast/stem cell growth factor receptor Kit (Homo sapiens, UniProt P10721)", "T1 sequence (P10721 whole entry, the tested form may be a part)": "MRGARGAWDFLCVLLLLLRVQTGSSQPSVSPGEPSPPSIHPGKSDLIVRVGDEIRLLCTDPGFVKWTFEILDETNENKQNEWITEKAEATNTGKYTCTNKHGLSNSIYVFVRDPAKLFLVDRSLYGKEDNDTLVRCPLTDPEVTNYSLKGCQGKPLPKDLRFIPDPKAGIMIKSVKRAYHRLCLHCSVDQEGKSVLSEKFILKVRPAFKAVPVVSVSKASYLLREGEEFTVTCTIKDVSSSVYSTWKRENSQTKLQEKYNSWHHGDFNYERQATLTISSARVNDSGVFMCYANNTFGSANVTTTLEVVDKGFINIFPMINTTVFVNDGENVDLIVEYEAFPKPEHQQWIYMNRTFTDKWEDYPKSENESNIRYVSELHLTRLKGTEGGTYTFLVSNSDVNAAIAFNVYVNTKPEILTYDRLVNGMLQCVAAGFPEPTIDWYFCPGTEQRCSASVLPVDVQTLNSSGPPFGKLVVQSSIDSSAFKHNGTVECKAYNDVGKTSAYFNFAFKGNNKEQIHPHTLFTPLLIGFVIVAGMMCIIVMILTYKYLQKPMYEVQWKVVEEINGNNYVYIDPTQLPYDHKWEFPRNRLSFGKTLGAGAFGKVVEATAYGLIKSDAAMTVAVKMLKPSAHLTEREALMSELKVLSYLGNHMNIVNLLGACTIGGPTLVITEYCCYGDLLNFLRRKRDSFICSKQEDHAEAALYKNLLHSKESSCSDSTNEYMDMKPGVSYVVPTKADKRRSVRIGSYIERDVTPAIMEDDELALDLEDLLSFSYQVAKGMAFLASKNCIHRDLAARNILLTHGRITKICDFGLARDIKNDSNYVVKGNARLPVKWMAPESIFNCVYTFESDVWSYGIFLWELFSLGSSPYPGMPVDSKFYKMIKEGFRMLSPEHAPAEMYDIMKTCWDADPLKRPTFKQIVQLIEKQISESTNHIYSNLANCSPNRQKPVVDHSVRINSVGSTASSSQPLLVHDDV", "experiment": "Inhibition of TEL fused KIT (unknown origin) transfected in mouse BAF3 cells assessed as growth inhibition after 72 hrs by CCK8 assay", "type": "cell-based", "in_short": "(§1)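 TEL-fusion isogenic BaF3 lines were built in-house and grown in RPMI 1640 with 10% FBS and 1% penicillin/streptomycin at 37 °C under 5% CO2. Cells were spun down before use.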"}, "[3]": {"target": "T2, BDNF/NT-3 growth factors receptor (Homo sapiens, UniProt Q16620)", "T2 sequence (Q16620 32-822 limits assumed)": "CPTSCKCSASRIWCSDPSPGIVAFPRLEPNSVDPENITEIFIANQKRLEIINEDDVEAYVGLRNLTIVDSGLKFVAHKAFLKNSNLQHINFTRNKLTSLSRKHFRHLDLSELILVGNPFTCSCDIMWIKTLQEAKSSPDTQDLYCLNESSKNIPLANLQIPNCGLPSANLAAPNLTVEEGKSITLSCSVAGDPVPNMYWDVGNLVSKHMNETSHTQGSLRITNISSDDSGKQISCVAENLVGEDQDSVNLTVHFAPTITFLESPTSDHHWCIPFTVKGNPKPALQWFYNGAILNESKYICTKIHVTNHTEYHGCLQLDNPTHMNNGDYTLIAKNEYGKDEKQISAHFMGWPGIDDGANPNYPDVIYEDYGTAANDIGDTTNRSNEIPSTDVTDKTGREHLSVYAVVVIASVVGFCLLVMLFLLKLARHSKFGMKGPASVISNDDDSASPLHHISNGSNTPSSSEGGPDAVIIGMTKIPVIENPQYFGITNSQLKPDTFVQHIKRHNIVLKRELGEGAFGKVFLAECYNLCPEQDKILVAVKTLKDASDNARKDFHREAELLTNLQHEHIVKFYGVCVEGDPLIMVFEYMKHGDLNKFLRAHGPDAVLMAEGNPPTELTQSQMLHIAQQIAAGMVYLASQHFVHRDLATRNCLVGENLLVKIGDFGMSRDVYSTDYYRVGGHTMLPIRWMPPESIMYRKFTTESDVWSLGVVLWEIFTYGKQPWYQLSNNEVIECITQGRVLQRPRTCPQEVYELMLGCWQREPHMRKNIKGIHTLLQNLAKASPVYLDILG", "experiment": "Inhibition of TEL fused TRKB (unknown origin) transfected in mouse BAF3 cells assessed as growth inhibition after 72 hrs by CCK8 assay", "type": "cell-based", "in_short": "as §1"}, "[4]": {"target": "High affinity nerve growth factor receptor (Homo sapiens, UniProt P04629)", "sequence (P04629 33-796 limits assumed)": "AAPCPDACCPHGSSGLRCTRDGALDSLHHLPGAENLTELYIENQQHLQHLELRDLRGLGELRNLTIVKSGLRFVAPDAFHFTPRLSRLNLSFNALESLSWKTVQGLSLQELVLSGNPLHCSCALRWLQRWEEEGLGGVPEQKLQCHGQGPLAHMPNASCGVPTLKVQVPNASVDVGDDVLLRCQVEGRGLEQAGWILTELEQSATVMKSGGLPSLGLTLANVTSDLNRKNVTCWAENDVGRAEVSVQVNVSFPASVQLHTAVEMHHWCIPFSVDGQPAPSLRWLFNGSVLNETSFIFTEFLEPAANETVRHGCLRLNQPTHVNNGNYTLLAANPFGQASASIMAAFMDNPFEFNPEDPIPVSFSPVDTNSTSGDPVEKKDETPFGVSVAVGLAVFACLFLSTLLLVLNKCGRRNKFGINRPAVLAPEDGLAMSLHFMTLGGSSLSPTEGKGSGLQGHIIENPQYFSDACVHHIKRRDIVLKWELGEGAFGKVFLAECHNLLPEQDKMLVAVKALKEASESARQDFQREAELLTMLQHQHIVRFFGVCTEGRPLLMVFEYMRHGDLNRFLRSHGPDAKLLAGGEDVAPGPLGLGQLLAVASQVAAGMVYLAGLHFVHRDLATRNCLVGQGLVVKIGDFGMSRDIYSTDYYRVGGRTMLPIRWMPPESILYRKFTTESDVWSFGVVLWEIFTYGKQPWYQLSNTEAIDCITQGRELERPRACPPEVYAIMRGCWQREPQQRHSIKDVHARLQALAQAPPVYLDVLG", "experiment": "Inhibition of LMNA fused TRKA (unknown origin) transfected in mouse BAF3 cells assessed as growth inhibition after 72 hrs by CCK8 assay", "type": "cell-based"}, "BaF3 [5]": {"system": "BaF3", "experiment": "Inhibition of LMNA fused TRKA V573M mutant (unknown origin) transfected in mouse BAF3 cells assessed as growth inhibition after 72 hrs by CCK8 assay", "type": "cell-based", "conditions": "Homo sapiens"}, "[6]": {"system": "High affinity nerve growth factor receptor (Homo sapiens), P04629 [G595R]", "sequence (P04629 whole entry G595R, looked up, the tested form may be a part)": "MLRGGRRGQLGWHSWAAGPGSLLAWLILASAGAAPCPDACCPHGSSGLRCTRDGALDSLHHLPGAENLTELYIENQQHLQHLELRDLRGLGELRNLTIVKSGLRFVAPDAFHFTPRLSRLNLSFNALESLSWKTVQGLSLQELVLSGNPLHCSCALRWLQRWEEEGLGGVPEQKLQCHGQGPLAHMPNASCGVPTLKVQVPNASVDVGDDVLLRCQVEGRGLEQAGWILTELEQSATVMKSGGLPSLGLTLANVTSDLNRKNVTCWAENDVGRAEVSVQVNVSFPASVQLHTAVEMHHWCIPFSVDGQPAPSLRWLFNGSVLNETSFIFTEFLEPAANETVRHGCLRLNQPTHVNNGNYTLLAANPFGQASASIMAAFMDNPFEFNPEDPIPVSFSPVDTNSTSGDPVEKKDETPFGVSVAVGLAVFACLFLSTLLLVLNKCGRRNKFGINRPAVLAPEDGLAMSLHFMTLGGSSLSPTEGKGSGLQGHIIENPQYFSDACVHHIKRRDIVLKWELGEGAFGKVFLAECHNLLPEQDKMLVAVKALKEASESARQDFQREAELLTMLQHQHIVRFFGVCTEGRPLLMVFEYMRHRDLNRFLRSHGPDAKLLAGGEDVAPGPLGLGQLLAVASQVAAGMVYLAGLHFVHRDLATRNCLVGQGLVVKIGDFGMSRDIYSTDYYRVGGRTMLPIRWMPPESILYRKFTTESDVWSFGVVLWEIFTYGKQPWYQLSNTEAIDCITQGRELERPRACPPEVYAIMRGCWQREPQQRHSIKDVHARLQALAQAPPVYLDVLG", "experiment": "Inhibition of LMNA fused TRKA G595R mutant (unknown origin) transfected in mouse BAF3 cells assessed as growth inhibition after 72 hrs by CCK8 assay", "type": "cell-based"}, "[7]": {"system": "High affinity nerve growth factor receptor (Homo sapiens), P04629 [G667C]", "sequence (P04629 whole entry G667C, looked up, the tested form may be a part)": "as the sequence (P04629 whole entry G595R, looked up, the tested form may be a part) above, with R595G, G667C counted along it", "experiment": "Inhibition of LMNA fused TRKA G667C mutant (unknown origin) transfected in mouse BAF3 cells assessed as growth inhibition after 72 hrs by CCK8 assay", "type": "cell-based", "in_short": "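TEL- or LMNA-fusion isogenic BaF3 lines grown in RPMI 1640 with 10% FBS and 1% penicillin/streptomycin at 37 °C, 5% CO₂; suspension cells collected by spinning at 800 rpm for 4 min before use; growth inhibition scored as GI₅₀.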"}, "[8]": {"target": "T2, BDNF/NT-3 growth factors receptor", "experiment": "Inhibition of human TRKB assessed as remaining enzyme activity at 1 uM by Kinomescan method relative to control"}, "[9]": {"target": "T1, Mast/stem cell growth factor receptor Kit", "experiment": "Inhibition of human KIT by Z-LYTE or ADP-Glo assay", "in_short": "(§2)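 Purified kinase proteins tested biochemically in Z'LYTE or ADP-Glo format.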"}, "[10]": {"target": "Platelet-derived growth factor receptor beta (Homo sapiens, UniProt P09619)", "sequence (P09619 whole entry)": "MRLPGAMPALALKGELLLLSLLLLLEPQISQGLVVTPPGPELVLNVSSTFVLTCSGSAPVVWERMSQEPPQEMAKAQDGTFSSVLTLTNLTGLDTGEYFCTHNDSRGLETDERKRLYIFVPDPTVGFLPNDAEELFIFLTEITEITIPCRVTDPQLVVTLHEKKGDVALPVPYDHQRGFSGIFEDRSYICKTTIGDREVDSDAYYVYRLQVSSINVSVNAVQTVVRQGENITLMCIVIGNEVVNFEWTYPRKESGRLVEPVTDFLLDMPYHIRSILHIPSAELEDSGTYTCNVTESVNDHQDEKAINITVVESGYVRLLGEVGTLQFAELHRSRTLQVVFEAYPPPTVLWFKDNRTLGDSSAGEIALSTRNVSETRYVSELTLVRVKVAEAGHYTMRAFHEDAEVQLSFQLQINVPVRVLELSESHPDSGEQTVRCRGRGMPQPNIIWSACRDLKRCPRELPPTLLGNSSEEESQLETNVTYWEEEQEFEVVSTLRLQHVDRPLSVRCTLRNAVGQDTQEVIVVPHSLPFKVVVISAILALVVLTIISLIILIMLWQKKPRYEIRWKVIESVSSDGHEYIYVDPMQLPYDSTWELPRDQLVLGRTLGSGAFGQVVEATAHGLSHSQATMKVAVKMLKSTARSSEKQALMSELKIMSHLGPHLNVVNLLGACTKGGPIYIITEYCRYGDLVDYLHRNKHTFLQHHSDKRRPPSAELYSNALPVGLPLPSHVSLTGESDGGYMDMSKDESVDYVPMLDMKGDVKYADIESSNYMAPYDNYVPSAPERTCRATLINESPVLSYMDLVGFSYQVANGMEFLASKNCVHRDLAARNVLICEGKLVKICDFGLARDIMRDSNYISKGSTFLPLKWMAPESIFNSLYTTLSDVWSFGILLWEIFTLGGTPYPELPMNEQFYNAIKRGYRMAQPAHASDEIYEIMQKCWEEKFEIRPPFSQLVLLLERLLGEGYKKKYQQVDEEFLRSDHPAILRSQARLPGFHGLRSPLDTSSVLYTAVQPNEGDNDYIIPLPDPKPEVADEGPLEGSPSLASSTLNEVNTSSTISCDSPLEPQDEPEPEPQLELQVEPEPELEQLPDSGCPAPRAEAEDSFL", "experiment": "Inhibition of human PDGFR beta by Z-LYTE or ADP-Glo assay", "in_short": "as §2"}, "[11]": {"target": "High affinity nerve growth factor receptor (Homo sapiens, UniProt P04629, G595R)", "sequence (P04629 33-796 G595R limits assumed)": "as the sequence (P04629 33-796 limits assumed) above, with G563R counted along it", "experiment": "Inhibition of LMNA fused TRKA G595R mutant (unknown origin) transfected in mouse BaF3 cells assessed as reduction in phosphorylation at Y490 residue after 2 hrs by Western blot analysis", "type": "cell-based"}, "[12]": {"experiment": "Tmax in mouse at 10 mg/kg, po", "type": "ADME, organism-based", "conditions": "in vivo", "in_short": "(§3)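 Single-dose PK in mice, Sprague Dawley rats and beagle dogs, given i.v. (1 mg/kg) or p.o. (10 mg/kg mice and rats; 5 mg/kg dogs). AUC0-t, T1/2, Tmax and oral bioavailability (F) derived from plasma profiles.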"}, "[13]": {"experiment": "Half life in mouse at 1 mg/kg, iv", "type": "ADME, organism-based", "conditions": "in vivo"}, "[14]": {"experiment": "Cmax in mouse at 1 mg/kg, iv", "type": "ADME, organism-based", "design": "route intravenous, dose 1 mg/kg", "conditions": "in vivo"}, "[15]": {"experiment": "AUC (0 to t) in Sprague-Dawley rat at 1 mg/kg, iv", "type": "ADME, organism-based", "design": "dose 1 mg/kg", "conditions": "in vivo", "in_short": "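Intravenous and oral arms were run in parallel in each species (mice, Sprague Dawley rats, beagle dogs). Exposure is reported as AUC0-t in ng/mL·h.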"}, "[16]": {"experiment": "Tmax in Sprague-Dawley rat at 1 mg/kg, iv", "type": "ADME, organism-based", "conditions": "in vivo", "in_short": "as §3"}, "[17]": {"experiment": "Apparent volume of distribution in Sprague-Dawley rat at 1 mg/kg, iv", "type": "ADME, organism-based", "conditions": "in vivo, read-out: Vz"}, "[18]": {"experiment": "Apparent clearance in Sprague-Dawley rat at 10 mg/kg, po", "type": "ADME, organism-based", "conditions": "in vivo, read-out: CLz/F (converted)"}, "[19]": {"experiment": "Cmax in Sprague-Dawley rat at 10 mg/kg, po", "type": "ADME, organism-based", "design": "route oral, dose 10 mg/kg", "conditions": "in vivo"}, "[20]": {"experiment": "Half life in Beagle dog at 1 mg/kg, iv", "type": "ADME, organism-based, Canis lupus familiaris", "conditions": "in vivo"}, "[21]": {"experiment": "Apparent volume of distribution in Beagle dog at 1 mg/kg, iv", "type": "ADME, organism-based, Canis lupus familiaris", "conditions": "in vivo, read-out: Vz"}, "[22]": {"experiment": "Oral bioavailability in Beagle dog at 5 mg/kg", "type": "ADME, organism-based, Canis lupus familiaris", "conditions": "in vivo", "in_short": "as §3"}, "[23]": {"experiment": "Antitumor activity against human […] cells xenografted in nude mouse assessed as tumor growth inhibition at 40 mg/kg, po administered once daily for 10 days relative to control", "type": "functional", "conditions": "KM12-Luc, 240 h, time 10 day, read-out: TGI", "in_short": "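Nu/nu mice given 5 million KM-12-LUC cells in DMEM, 1:1 with matrigel, injected subcutaneously into the right flank; oral gavage started at tumor size 150–200 mm³, 5 mice per group, compound in 0.5% methylcellulose/0.4% Tween 80 in ddH₂O; body weight and tumor volume [(W²×L)/2] measured daily; TGI versus vehicle.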"}, "BaF3 [24]": {"system": "BaF3", "experiment": "Antitumor activity against mouse BAF3 cells harboring LMNA fused TRKA-G667S mutant allografted in nude mouse assessed as tumor growth inhibition at 80 mg/kg, po administered twice daily for 10 days relative to control", "type": "functional", "conditions": "240 h, time 10 day, read-out: TGI", "in_short": "(§4)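 Nu/nu mice given 1 million BaF3 cells (TEL-TRKA, TEL-TRKB, TEL-TRKC, LMNA-TRKA-F589L or LMNA-TRKA-G667S) in DMEM, 1:1 with matrigel, injected subcutaneously into the right flank; oral gavage began at 200–400 mm³, 5 mice per group, compound in 0.5% methylcellulose/0.4% Tween 80 in ddH₂O, 10 days; tumor volume [(W²×L)/2] and body weight recorded daily; TGI versus vehicle.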"}, "BaF3 [25]": {"system": "BaF3", "experiment": "Antitumor activity against mouse BAF3 cells harboring TEL fused TRKB allografted in nude mouse assessed as tumor growth inhibition at 40 mg/kg, po administered once daily for 10 days relative to control", "type": "functional", "conditions": "240 h, time 10 day, read-out: TGI", "in_short": "as §4"}, "BaF3 [26]": {"system": "BaF3", "experiment": "Antitumor activity against mouse BAF3 cells harboring TEL fused TRKB allografted in nude mouse assessed as tumor growth inhibition administered orally once daily for 10 days", "type": "functional, cell-based", "conditions": "dose 40-80 mg/kg/day, time 10.0 day", "in_short": "as §4"}, "[27]": {"experiment": "Toxicity in mouse xenografted with mouse BAF3 cells harboring […] TRKA-G667S mutant assessed as effect on body weight at 40 to 80 mg/kg, po administered twice daily for 10 days", "type": "organism-based", "conditions": "in vivo, 240 h, dose 40-80 mg/kg, time 10 day", "in_short": "(§5)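 nu/nu mice were given subcutaneous right-flank implants in 1:1 DMEM/matrigel: 1 million BaF3 fusion cells or 5 million KM-12-LUC cells. Oral gavage started at 150–200 mm3 (xenograft) or 200–400 mm3 (allograft). Dosing used 40 or 80 mg/kg in HKI vehicle (0.5% methylcellulose/0.4% Tween 80 in ddH2O), with 5 mice per group. Body weight was recorded daily and behaviour observed.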"}, "[28]": {"experiment": "Toxicity in mouse xenografted with mouse BAF3 cells harboring […] TRKA-F589L mutant assessed as effect on body weight at 40 to 80 mg/kg, po administered once daily for 10 days", "type": "organism-based", "conditions": "in vivo, 240 h, dose 40-80 mg/kg/day, time 10 day", "in_short": "as §5"}, "BaF3 [29]": {"system": "BaF3", "experiment": "Antitumor activity against mouse BAF3 cells harboring TEL fused TRKC allografted in nude mouse assessed as tumor growth inhibition administered orally once daily for 10 days", "type": "functional, cell-based", "conditions": "dose 40-80 mg/kg/day, time 10.0 day", "in_short": "as §4"}}}
{"molecule": "Cc1nc(NC(=O)CN2CCN(C)CC2)sc1-c1ccc2c(/C=C/c3ccccn3)n[nH]c2c1", "values": [{"measurement": "CLz/F", "setting": "[1]", "value": 21.7, "unit": "mL/min/kg"}, {"measurement": "GI50", "setting": "[2]", "value": 923, "unit": "nM"}, {"measurement": "GI50", "setting": "[3]", "value": 8.2, "unit": "nM"}, {"measurement": "GI50", "setting": "[4]", "value": 7, "unit": "nM"}, {"measurement": "GI50", "setting": "BaF3 [5]", "value": 3, "unit": "nM"}, {"measurement": "GI50", "setting": "[6]", "value": 194, "unit": "nM"}, {"measurement": "GI50", "setting": "[7]", "value": 34, "unit": "nM"}, {"measurement": "Activity", "setting": "[8]", "value": 0.05, "unit": "%"}, {"measurement": "IC50", "setting": "[9]", "value": 2170, "unit": "nM"}, {"measurement": "IC50", "setting": "[10]", "value": 95.7, "unit": "nM"}, {"measurement": "EC50", "setting": "[11]", "value": 120, "unit": "nM"}, {"measurement": "Tmax", "setting": "[12]", "value": 90, "unit": "min"}, {"measurement": "t1/2", "setting": "[13]", "value": 156, "unit": "min"}, {"measurement": "Cmax", "setting": "[14]", "value": 1110, "unit": "ng/mL"}, {"measurement": "AUC(0-t)", "setting": "[15]", "value": 393, "unit": "ng·h/mL"}, {"measurement": "Tmax", "setting": "[16]", "value": 1.8, "unit": "min"}, {"measurement": "Vd", "setting": "[17]", "value": 9.68, "unit": "L/kg"}, {"measurement": "CL/F", "setting": "[18]", "value": 170, "unit": "mL/min/kg"}, {"measurement": "Cmax", "setting": "[19]", "value": 139, "unit": "ng/mL"}, {"measurement": "t1/2", "setting": "[20]", "value": 1.8, "unit": "min"}, {"measurement": "Vd", "setting": "[21]", "value": 17.5, "unit": "L/kg"}, {"measurement": "bioavailability", "setting": "[22]", "value": 35, "unit": "%"}, {"measurement": "inhibition in vivo at 40 mg/kg/day", "setting": "[23]", "value": 93.4, "unit": "%"}, {"measurement": "inhibition in vivo at 80 mg/kg", "setting": "BaF3 [24]", "value": 89.1, "unit": "%"}, {"measurement": "inhibition in vivo at 40 mg/kg/day", "setting": "BaF3 [25]", "value": 83.1, "unit": "%"}, {"measurement": "Activity", "setting": "BaF3 [26]", "value": "Dose-dependent effect"}, {"measurement": "Activity", "setting": "[27]", "value": "Non-Toxic"}, {"measurement": "Activity", "setting": "[28]", "value": "Non-Toxic"}, {"measurement": "Activity", "setting": "BaF3 [29]", "value": "Dose-dependent effect"}]}
